HKDC1 inh – inhibitors of human hexokinase HKDC1 | Q2TB90 | recombinant HKDC1, G6PDH/diaphorase resazurin coupled fluorescence | inhibition, % at 20 µM | actives 0.16% (n = 340,000) | AID 493160;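 active = inhibition above about 35% when tested at 20 µM, limit read from the data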;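 also: plate controls were DMSO wells with enzyme for no effect and DMSO wells lacking enzyme for full effect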
Target sequence (Q2TB90 whole entry, looked up): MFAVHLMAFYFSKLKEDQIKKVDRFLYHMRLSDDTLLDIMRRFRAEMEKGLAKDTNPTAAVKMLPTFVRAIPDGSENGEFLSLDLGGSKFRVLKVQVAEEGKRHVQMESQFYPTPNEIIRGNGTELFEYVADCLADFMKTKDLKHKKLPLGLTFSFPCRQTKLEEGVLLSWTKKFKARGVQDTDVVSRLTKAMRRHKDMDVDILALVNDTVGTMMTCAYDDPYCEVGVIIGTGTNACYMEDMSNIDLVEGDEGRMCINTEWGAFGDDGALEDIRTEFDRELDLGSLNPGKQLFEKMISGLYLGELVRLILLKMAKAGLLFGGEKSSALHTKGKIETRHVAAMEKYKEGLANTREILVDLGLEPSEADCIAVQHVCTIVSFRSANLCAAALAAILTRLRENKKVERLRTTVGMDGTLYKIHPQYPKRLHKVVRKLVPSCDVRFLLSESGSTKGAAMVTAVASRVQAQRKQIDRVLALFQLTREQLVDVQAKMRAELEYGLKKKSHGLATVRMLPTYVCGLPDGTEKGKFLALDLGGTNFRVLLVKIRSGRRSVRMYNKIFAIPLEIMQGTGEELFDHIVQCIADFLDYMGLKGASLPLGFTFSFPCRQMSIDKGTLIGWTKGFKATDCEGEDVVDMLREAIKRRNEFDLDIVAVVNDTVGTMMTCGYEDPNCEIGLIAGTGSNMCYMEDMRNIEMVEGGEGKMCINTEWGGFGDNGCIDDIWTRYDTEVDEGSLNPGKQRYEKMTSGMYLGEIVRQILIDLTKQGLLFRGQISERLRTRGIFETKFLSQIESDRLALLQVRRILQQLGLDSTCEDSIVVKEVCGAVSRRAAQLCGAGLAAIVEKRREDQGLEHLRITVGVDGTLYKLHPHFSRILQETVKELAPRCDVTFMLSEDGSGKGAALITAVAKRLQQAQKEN
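Test system: HK5 enzyme. Quantity: 5 µg/mL HK5 final. Reagent: glucose and ATP substrates. Schedule: 90 min reaction incubation at room temperature, dark. Technique: resazurin-to-resorufin fluorescence via G6PDH and diaphorase coupling, 525/613 nm. Control set: DMSO wells with and without enzyme mix.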
ABHD5 PLIN5 PPI – inhibitors of human ABHD5-perilipin-5 interaction. Q00G26+Q8WTS1. Split G. princeps luciferase complementation, luminescence, 4 h. inhibition, % at 4 µM. actives 0.78% (n = 360,000). AID 602281;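 active = inhibition above the mean inhibition across every tested compound plus 3 SD, cut at about 22% in these data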;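 also: 0% = DMSO only wells and the 100% control is not disclosed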
PfGluPho inh – PfG6PD (Plasmodium falciparum) enzyme inhibition. PfGluPho enzyme, NADPH resazurin-diaphorase fluorescence. inhibition, % at 20 µM. actives 0.78% (n = 350,000). AID 504690;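 active = inhibition reaching at least a set limit at 20 µM in the primary screen, cut at about 59% in these data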;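 also: 0% = DMSO wells with substrate and 100% = DMSO wells lacking glucose-6-phosphate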
Granule exo inh – blocks lytic granule exocytosis; actives 0.66% (n = 360,000); inhibition, % at 10 µM; TALL-104 LAMP-1 surface exposure, flow cytometry; cells stimulated with thapsigargin and PMA; AID 651702;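 active = inhibition above about 55%, limit read from the data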
PfGluPho conf – PfG6PD inhibition, single-dose confirmed; shares compounds with PfGluPho inh; recombinant PfGluPho, NADPH-diaphorase-resazurin fluorescence; inhibition, % at 20 µM; actives 34% (n = 2,400); AID 504753;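 active = inhibition of at least 50% at 20 µM in any single replicate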;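 also: 0% = DMSO with substrate and 100% = DMSO lacking glucose-6-phosphate substrate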
Diaphorase 10uM – inhibits diaphorase or oxidizes, flagging false PfG6PD hits. actives 39% (n = 820). shares compounds with PfGluPho inh. AID 504862. inhibition, % at 20 µM. diaphorase-coupled resazurin reduction, fluorescence, NADPH 10 uM;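 active = average inhibition reaching 50% or more with the compound at 20 µM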;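 also: resorufin red fluorescence formed as diaphorase reduces resazurin using NADPH; 0% = DMSO with enzyme and 100% = DMSO without enzyme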
Diaphorase 30uM – counter-screen for P. falciparum G6PD inhibitors: diaphorase inhibitors, oxidizers; AID 504863; inhibition, % at 20 µM; Diaphorase/resazurin coupled assay, resorufin fluorescence, 30 uM NADPH; shares compounds with PfGluPho inh; actives 29% (n = 820);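 active = inhibition averaging 50% or more, tested at 20 µM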;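 also: 0% = DMSO with enzyme and 100% = DMSO wells lacking diaphorase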
Starred values were filed as active, the others as inactive; x = not tested or not shown. A selection: hits, their analogues and other compounds. The true share with any hit is near 2.2%.

SMILES	HKDC1 inh	ABHD5 PLIN5 PPI	PfGluPho inh	Granule exo inh	PfGluPho conf	others
O=c1c2ccccc2sn1-c1cc(S(=O)(=O)N2CCOCC2)ccc1N1CCCC1	-7	13	112*	8	107*	Diaphorase 10uM=-10;Diaphorase 30uM=-7
Cc1ccc(-n2nc(C(=O)N3CCOCC3)cc2-c2ccc(Cl)cc2)cc1	5	-9	60*	-2	35
CC(=O)N1CC[n+]2c(-c3ccc(Cl)cc3Cl)csc21	-1	-20	59*	8	-9
N#Cc1cccc(C(=O)C(=O)N2CCN(c3ccccc3)CC2)c1	x	-7	x	19	x
COc1cccc(CNC(=O)Cn2c(=O)c3cccn3c3ccccc32)c1	-5	5	0	-1	x
O=C(Nc1ccccc1C(=O)NCCCN1CCOCC1)c1cccc([N+](=O)[O-])c1	-1	-7	-10	-3	x
CCOc1ccccc1NC(=O)CSc1nnc(-c2cnccn2)n1CC	-3	6	73*	-1	48
Clc1cccc(Cc2c(-c3cccc(Cl)c3)nc3c4ccccc4ccn23)c1	x	2	x	-5	x
Cc1occc1-c1nnc(SCC(=O)NC2CCC(C)CC2)o1 (configuration not stated)	-2	-1	9	-3	x
O=C(COC(=O)C12CC3CC(CC(Br)(C3)C1)C2)Nc1c(F)cccc1F	4	4	5	4	x
O=C(Nc1nnc(S(=O)(=O)N2CCCCCC2)s1)c1ccc(Cl)cc1	-2	7	80*	2	20
CC(=C/c1ccc(C(C)C)cc1)/C=N/NC(=O)Cn1nnnc1N	0	-11	1	-5	x
CN(C)c1ccc(C=c2c3ccccc3n3c2c2ccccc2[n+]3C)cc1	25	15	89*	-20	88*	Diaphorase 10uM=-20;Diaphorase 30uM=-1
CCSS(=O)(=O)c1cccc2cccnc12	2	-13	80*	7	2
CC(C)N1CCN(C(=O)c2ccc([N+](=O)[O-])cc2)CC1	-2	4	-3	-4	x
O=C1C(=Cc2ccccc2O)SC(=S)N1CCCN1CCOCC1	x	-30	71*	17	43
COc1ccc(NC(C)=O)cc1NC(C)C(=O)Nc1cccc(S(=O)(=O)N2CCOCC2)c1 (configuration not stated)	0	-2	12	1	x
Cc1ccc(-n2c(C)cc(C(=O)CSc3nncs3)c2C)cc1	-9	-1	62*	1	23
O=CN1CCCN(Cc2nc(-c3cccc(Cl)c3)no2)CC1	0	-1	-23	3	x
CC(C)N1C(=O)CSC1c1ccc(Br)cc1 (configuration not stated)	-9	2	0	2	x
CCOc1ccc(S(=O)(=O)N(CC(=O)NN=C2CCN(C)CC2)c2ccc(C)cc2)cc1	-7	-4	-7	-15	x
Cc1ccc(Cl)cc1NC(=O)c1cc2ccccc2cc1O	-2	-3	61*	8	4
CC(C)(C)n1nnnc1C(c1cccs1)N(Cc1cccnc1)Cc1ccco1 (configuration not stated)	3	6	8	5	x
COc1ccc2c(c1)c1ccc3c(c1n2C)C(=O)C=CC3=O	-1	20	56	-20	x
Cc1cc(N)c2cc(NC(=O)/C=C/c3ccccc3Cl)ccc2n1	14	10	60*	15	1
SMILES	HKDC1 inh	ABHD5 PLIN5 PPI	PfGluPho inh	Granule exo inh	PfGluPho conf	others
O=C(CNc1ccc2c(c1)OCO2)N/N=C\c1cn(Cc2ccccc2)c2ccccc12	-4	-1	67*	-6	51*	Diaphorase 10uM=-10;Diaphorase 30uM=16
O=C(CNC(=O)c1ccc(Br)cc1)NCC(=O)OCC(=O)c1ccc([N+](=O)[O-])cc1	-10	-12	67*	-3	57*	Diaphorase 10uM=-5;Diaphorase 30uM=-8
Cc1ccc(C)c2c1cc(C)c1nnc(SCC(=O)NCc3ccc4c(c3)OCO4)n12	-8	-2	94*	5	84*	Diaphorase 10uM=93*;Diaphorase 30uM=70*
C/C(=C/CCC(C)(O)C1CC[C@@]2(C)[C@@H]3CC=C4[C@@H](CC[C@H](O[C@H]5O[C@@H](CO)[C@H](O)[C@@H](O)[C@@H]5O)C4(C)C)[C@]3(C)C(=O)C[C@]12C)CO[C@@H]1O[C@H](CO)[C@@H](O)[C@H](O)[C@H]1O (some centres not stated)	1	7	-6	-5	x
CC(Sc1ccc(S(=O)(=O)N2CCOCC2)cn1)c1ccccc1Cl (configuration not stated)	8	-11	48	-6	4
O=C(Nc1ccc(F)cc1)OCCOc1ccc(Br)cc1	-2	-4	8	-2	x
CCn1nnc2cc(C(=O)Nc3cc(Cl)ccc3C)ccc21	-3	-1	1	-1	x
NC(=O)c1c(NC(=O)C2c3ccccc3Oc3ccccc32)sc2c1CCCCC2	-14	-10	4	2	x
Cc1cc(O)c(C(C)C)cc1N=Cc1ccc(N(C)C)cc1	25	11	106*	-3	83*	Diaphorase 10uM=87*;Diaphorase 30uM=43
O=c1[nH]c2ccc(NCc3ccccc3OCc3ccc(Cl)cc3)cc2[nH]1	18	-1	73*	39	47*	Diaphorase 10uM=-9;Diaphorase 30uM=0
O=C(COC(=O)c1ccc2c(c1[N+](=O)[O-])C(=O)c1ccccc1C2=O)NC1CC1	25	-1	60*	17	54*	Diaphorase 10uM=26;Diaphorase 30uM=28
Cc1ccc(C(=O)N/N=C/c2cccc(OC(=O)/C=C/c3ccco3)c2)cn1	-9	0	1	2	x
Cc1ccc2nc(SCC(=O)c3ccc(Cl)s3)[nH]c2c1	-3	-8	62*	-2	5
Cc1cc(C)c(S(=O)(=O)Nc2ccc3c4c(cccc24)CC3)c(C)c1	4	-8	91*	-1	30
O=C(OCC(O)CO)c1ccccc1Nc1ccnc2cc(Cl)ccc12 (configuration not stated)	4	-2	82*	-6	31
O=C(O)c1ccc(-n2cc(-c3cc4ccccc4oc3=O)[nH]c2=S)cc1	-7	-6	61*	7	25
Cc1ccc(S(=O)(=O)N(CC(=O)NCc2ccco2)Cc2ccccc2F)cc1	1	-1	72*	-3	33
Cc1cccc(S(=O)(=O)Nc2ccc(C)c3c2OC(C)(C)C3)c1	1	-4	107*	0	49
O=C(c1ccco1)N1CCN(c2cc(=O)n(-c3ccc(Cl)cc3)c(=O)[nH]2)CC1	-3	13	-10	0	x
CN1C(=O)C2C(c3ccc(N(C)C)cc3)=NN(Cc3ccccc3)C2C1=O (configuration not stated)	3	4	10	-2	x
Cc1cccc(OCCC(=O)NCC(=O)Nc2cccc(C)c2C)c1	-4	2	105*	6	91*	Diaphorase 10uM=81*;Diaphorase 30uM=67*
Cc1cc(O)c(C(C)C)cc1N=Cc1ccc([N+](=O)[O-])cc1	26	0	91*	-9	62*	Diaphorase 10uM=49;Diaphorase 30uM=15
Cc1ccc2cccc(NS(=O)(=O)c3ccccc3)c2n1	4	x	139*	x	105*	Diaphorase 10uM=102*;Diaphorase 30uM=80*
CCCCCNC(=O)C(c1ccnc2ccccc12)n1c(=O)c(-c2cc3ccccc3[nH]2)nc2ccccc21 (configuration not stated)	x	2	x	1	x
